For eight compounds, inhibition, IC50 and inhibition of growth results are on record in ChEMBL document CHEMBL1926537, “Catalytic inhibition of eukaryotic topoisomerases I and II by flavonol glycosides extracted from Vicia faba and Lotus edulis” (J Nat Prod, 2011).

Test [1] has as its system Triticum aestivum. Nature of the test: Inhibition of wheat germ topoisomerase 1-mediated relaxation of supercoiled DNA at 500 uM after 45 mins. An outline of the steps:
(§1)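 Tested at 500 μM, then 75–1000 μM. Percent inhibition derived from the supercoiled fraction on 0.8% agarose gels stained with ethidium; IC50 at 50% inhibition of relaxation; triplicate, mean ± SEM.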

In test [2] the test system is Triticum aestivum. Briefly: Inhibition of wheat germ topoisomerase 1-mediated relaxation of supercoiled DNA at 1000 uM after 45 mins. An outline of the steps: as §1
The target of test [3] is T1, DNA topoisomerase 2-alpha (Homo sapiens, UniProt P11388). Nature of the test: Inhibition of human topoisomerase 2-mediated relation of supercoiled DNA after 60 mins.
T1 sequence (P11388 whole entry): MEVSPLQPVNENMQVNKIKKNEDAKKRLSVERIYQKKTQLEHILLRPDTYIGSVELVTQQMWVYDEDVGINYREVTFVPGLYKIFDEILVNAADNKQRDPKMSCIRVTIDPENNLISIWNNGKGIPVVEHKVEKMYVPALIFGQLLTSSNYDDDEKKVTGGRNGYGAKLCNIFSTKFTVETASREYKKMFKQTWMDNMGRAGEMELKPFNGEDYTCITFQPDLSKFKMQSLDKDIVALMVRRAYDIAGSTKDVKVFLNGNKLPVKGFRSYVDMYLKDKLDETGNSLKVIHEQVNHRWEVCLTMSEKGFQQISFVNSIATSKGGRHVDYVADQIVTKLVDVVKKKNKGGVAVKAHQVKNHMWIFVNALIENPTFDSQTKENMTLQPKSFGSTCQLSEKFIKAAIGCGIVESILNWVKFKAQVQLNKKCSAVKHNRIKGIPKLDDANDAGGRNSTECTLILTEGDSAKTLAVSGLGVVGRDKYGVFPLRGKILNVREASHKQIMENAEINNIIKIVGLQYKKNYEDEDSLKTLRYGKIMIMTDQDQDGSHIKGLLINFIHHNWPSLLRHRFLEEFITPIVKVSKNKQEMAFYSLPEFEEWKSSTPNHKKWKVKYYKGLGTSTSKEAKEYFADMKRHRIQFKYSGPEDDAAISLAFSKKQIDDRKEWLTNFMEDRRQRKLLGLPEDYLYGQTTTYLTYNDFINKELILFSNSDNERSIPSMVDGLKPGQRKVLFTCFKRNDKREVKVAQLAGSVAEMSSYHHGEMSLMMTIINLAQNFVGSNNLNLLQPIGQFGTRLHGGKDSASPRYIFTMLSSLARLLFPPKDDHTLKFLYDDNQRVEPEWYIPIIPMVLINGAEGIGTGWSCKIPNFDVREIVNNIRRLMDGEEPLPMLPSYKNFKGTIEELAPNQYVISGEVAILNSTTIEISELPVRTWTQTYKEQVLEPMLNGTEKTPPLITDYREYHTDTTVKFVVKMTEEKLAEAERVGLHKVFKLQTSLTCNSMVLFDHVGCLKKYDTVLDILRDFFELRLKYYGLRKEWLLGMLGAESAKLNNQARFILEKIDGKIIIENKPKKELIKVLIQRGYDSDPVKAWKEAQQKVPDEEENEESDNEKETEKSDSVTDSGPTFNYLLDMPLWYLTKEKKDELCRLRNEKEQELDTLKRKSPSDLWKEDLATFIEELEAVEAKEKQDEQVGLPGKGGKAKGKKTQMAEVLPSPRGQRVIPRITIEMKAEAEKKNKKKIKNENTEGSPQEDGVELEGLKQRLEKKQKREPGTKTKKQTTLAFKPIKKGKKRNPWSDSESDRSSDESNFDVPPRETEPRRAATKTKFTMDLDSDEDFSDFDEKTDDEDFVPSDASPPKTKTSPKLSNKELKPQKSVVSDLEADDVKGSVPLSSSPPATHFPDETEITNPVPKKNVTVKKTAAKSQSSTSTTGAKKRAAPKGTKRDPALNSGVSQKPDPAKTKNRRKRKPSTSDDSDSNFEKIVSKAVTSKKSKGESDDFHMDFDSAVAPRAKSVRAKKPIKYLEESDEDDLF
The subject of test [4] is Triticum aestivum. Nature of the test: Inhibition of wheat germ topoisomerase 1-mediated relaxation of supercoiled DNA at 75 uM after 45 mins. An outline of the steps: as §1
The target in another test is T2, DNA topoisomerase 1 (Homo sapiens, UniProt P11387).
T2 sequence (P11387 whole entry): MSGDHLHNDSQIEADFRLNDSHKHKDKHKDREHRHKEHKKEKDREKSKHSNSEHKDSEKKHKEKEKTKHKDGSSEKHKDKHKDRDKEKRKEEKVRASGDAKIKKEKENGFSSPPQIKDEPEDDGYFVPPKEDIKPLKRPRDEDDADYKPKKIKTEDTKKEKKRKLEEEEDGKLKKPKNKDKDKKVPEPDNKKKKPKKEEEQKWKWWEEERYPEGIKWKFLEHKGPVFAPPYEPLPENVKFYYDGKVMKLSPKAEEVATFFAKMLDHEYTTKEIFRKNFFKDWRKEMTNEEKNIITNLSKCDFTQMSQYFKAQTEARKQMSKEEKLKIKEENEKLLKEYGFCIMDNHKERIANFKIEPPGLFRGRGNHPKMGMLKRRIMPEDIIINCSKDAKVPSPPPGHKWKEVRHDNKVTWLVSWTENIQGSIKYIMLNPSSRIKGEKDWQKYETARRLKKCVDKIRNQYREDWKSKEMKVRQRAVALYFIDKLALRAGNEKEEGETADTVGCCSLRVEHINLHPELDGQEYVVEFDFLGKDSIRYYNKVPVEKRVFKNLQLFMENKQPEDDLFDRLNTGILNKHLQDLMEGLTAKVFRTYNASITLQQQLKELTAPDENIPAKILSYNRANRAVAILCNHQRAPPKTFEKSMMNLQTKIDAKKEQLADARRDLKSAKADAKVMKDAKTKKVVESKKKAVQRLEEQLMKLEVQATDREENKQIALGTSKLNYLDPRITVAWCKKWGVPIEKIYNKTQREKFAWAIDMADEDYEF
Briefly: Inhibition of human topoisomerase 1-mediated relation of supercoiled DNA after 45 mins. An outline of the steps: (§2)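 Screened at 500 μM, then 100–500 μM. Read-out is 0.8% agarose gel with ethidium stain and densitometry of the supercoiled fraction. IC50 is the 50% inhibition of relaxation; triplicate, mean ± SEM.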

The target of test [5] is T1, DNA topoisomerase 2-alpha. Nature of the test: Inhibition of human topoisomerase 2-mediated relation of supercoiled DNA at 500 uM after 60 mins.
Test [6] relates to HeLa. Briefly: Growth inhibition of human HeLa cells after 48 hrs by XTT assay. Format: functional, cell-based. An outline of the steps:
(§3)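 XTT assay; HeLa, MCF7 and HepG2 seeded at 1.5 × 104, 2 × 104 and 3.5 × 10^4 cells/well in DMEM with 10% heat-inactivated FBS and penicillin/streptomycin, grown 24 h at 37 °C in 5% CO2. Compound added in DMEM-PS (100–500 μM) for 48 h, then XTT 4 h; OD at 450 nm, reference 650 nm. Etoposide 100 μM positive control; mean ± SEM.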
On the technique in general: Tetrazolium dyes change colour on reduction, which living cells bring about.

The nature of test [7]: Inhibition of wheat germ topoisomerase 1-mediated relaxation of supercoiled DNA after 45 mins. On the set-up: species or system Triticum aestivum. In outline: as §1
In test [8] the target is T1, DNA topoisomerase 2-alpha. Nature of the test: Inhibition of human topoisomerase 2-mediated relation of supercoiled DNA at 100 to 1000 uM after 60 mins.
Test [9] addresses T3, DNA topoisomerase 1 (Homo sapiens) (UniProt P11387).
T3 sequence (whole entry): T2 sequence (P11387 whole entry)
Nature of the test: Inhibition of human topoisomerase 1-mediated relation of supercoiled DNA at 500 uM after 45 mins. In outline: as §2

In test [10] the test system is HepG2. Briefly: Growth inhibition of human HepG2 cells after 48 hrs by XTT assay. Format: functional, cell-based. To be noted: HepG2, 48 h. An outline of the steps:
as §3

Test [11] addresses T1, DNA topoisomerase 2-alpha. Briefly: Inhibition of human topoisomerase 2-mediated relation of supercoiled DNA at 100 uM after 60 mins.
The subject of test [12] is MCF7. Nature of the test: Growth inhibition of human MCF7 cells after 48 hrs by XTT assay. Format: functional, cell-based. To be noted: MCF7, 48 h. An outline of the steps:
as §3

Test [13] has as its target T3, DNA topoisomerase 1 (Homo sapiens). Briefly: Inhibition of human topoisomerase 1-mediated relation of supercoiled DNA at 100 uM after 45 mins. In outline: as §2
In test [14] the target is T1, DNA topoisomerase 2-alpha. Briefly: Inhibition of human topoisomerase 2-mediated relation of supercoiled DNA at 400 uM after 60 mins.
The target in test [15] is T1, DNA topoisomerase 2-alpha. Briefly: Inhibition of human topoisomerase 2-mediated relation of supercoiled DNA at 800 uM after 60 mins.
Test [16] relates to HepG2. Briefly: Growth inhibition of human HepG2 cells at 100 uM after 48 hrs by XTT assay. Format: functional. The conditions noted are these: HepG2, 48 h, read-out: GI. In outline:
as §3

Test [17] deals with MCF7. Briefly: Growth inhibition of human MCF7 cells at 100 uM after 48 hrs by XTT assay. Format: functional. The conditions noted are these: MCF7, 48 h, read-out: GI. In outline:
as §3

Test [18] relates to HeLa. Nature of the test: Growth inhibition of human HeLa cells at 100 uM after 48 hrs by XTT assay. Format: functional. The conditions noted are these: read-out: GI. In outline:
as §3

Activity calls are given as the source filed them. The calls are words filed in the database; no cut-off is given here.

As for `CC(=O)OC[C@]1(O)CO[C@H](Oc2c(-c3ccc(O)cc3)oc3cc(O[C@@H]4O[C@@H](C)[C@H](O)[C@@H](O)[C@H]4O)cc(O)c3c2=O)[C@H]1O`, the inhibition result (in the test with Triticum aestivum [1]; in [9]) was “Active” in each case. The inhibition (in general, the percentage by which the read-out fell short of the control) with Triticum aestivum [2] is 99%; with Triticum aestivum [4], 44%; in test [5], 88%; in test [8] it was “Dose-dependent effect”; in test [11], 22%. Moreover, the IC50 (in general, the midpoint of a concentration-inhibition curve) in test [3] turned out to be 240 µM; against DNA topoisomerase 1 it was 150 µM; with HeLa [6] it was 350 µM; in test [7], 120 µM; in the test on HepG2 [10] it was 410 µM; in the test on MCF7 [12], 350 µM.

`C[C@@H]1O[C@@H](Oc2cc(O)c3c(=O)c(O[C@@H]4OC[C@H](O)[C@H](O)[C@H]4O)c(-c4ccc(O)cc4)oc3c2)[C@H](O)[C@H](O)[C@H]1O`: the inhibition entry (in the test on Triticum aestivum [1]; in test [5]; in [9]) was “Active” each time. For the same compound, the figures for the IC50 (in test [3]; on DNA topoisomerase 1; in test [7]) were 330 µM, 250 µM and 240 µM, respectively. Further, the inhibition result in test [8] was “Dose-dependent effect”.

`C[C@@H]1O[C@@H](Oc2cc(O)c3c(=O)c(O[C@@H]4O[C@H](CO)[C@@H](O)[C@H](O)[C@H]4O)c(-c4ccc(O)cc4)oc3c2)[C@H](O)[C@H](O)[C@H]1O`: the inhibition entry (in the test with Triticum aestivum [1]; in test [5]) was “Active” each time. In addition, the IC50 in [3] stood at 600 µM; against DNA topoisomerase 1, 110 µM; in [7], 350 µM. In addition, the figures for the inhibition result in [8], in test [9] and in test [13] were “Dose-dependent effect”, 94% and 45%, respectively.

Regarding `C[C@@H]1O[C@@H](Oc2cc(O)c3c(=O)c(O[C@H]4OC[C@@](O)(CO)[C@@H]4O)c(-c4ccc(O)cc4)oc3c2)[C@H](O)[C@H](O)[C@H]1O`, the midpoint of inhibition in test [3], the IC50, lay at 550 µM. Also, the inhibition in [14] is 44%; in test [8], “Dose-dependent effect”; in [15] it was 80%. For the same compound, the inhibition entry in [5] is “Active”.

For the compound `C[C@@H]1O[C@@H](Oc2cc(O)c3c(=O)c(O[C@@H]4O[C@H](CO)[C@H](O)[C@H](O)[C@H]4O[C@@H]4O[C@@H](C)[C@H](O)[C@@H](O)[C@H]4O)c(-c4ccc(O)cc4)oc3c2)[C@H](O)[C@H](O)[C@H]1O`, the inhibition entry (in the test on Triticum aestivum [1]; in [5]; in test [9]) was “Active” in each case. Further, the IC50 on DNA topoisomerase 1 amounted to 260 µM; in [7] it was 150 µM.

In the case of `COc1cc([C@@H]2c3cc4c(cc3[C@@H](O[C@@H]3O[C@@H]5CO[C@@H](C)O[C@H]5[C@H](O)[C@H]3O)[C@H]3COC(=O)[C@H]23)OCO4)cc(OC)c1O` [ETOPOSIDE], the inhibition of growth at 100 µM with HepG2 [16], in the test on MCF7 [17] and in the test with HeLa [18] was 100% in each case.

Take `C[C@@H]1O[C@@H](Oc2cc(O)c3c(=O)c(O[C@@H]4O[C@H](CO)[C@H](O)[C@H](O)[C@H]4O)c(-c4ccc(O)cc4)oc3c2)[C@H](O)[C@H](O)[C@H]1O`: the inhibition result (in the test on Triticum aestivum [1]; in test [5]; in [9]) was “Active” throughout. Further, the IC50 against DNA topoisomerase 1 was found to be 180 µM; in test [7], 200 µM.

`C[C@@H]1O[C@@H](Oc2cc(O)c3c(=O)c(O[C@@H]4O[C@H](CO)[C@@H](O)[C@H](O)[C@H]4O[C@@H]4O[C@@H](C)[C@H](O)[C@@H](O)[C@H]4O)c(-c4ccc(O)cc4)oc3c2)[C@H](O)[C@H](O)[C@H]1O`: on DNA topoisomerase 1, half-maximal inhibition (IC50) was put at 220 µM. In addition, the inhibition result in test [5] and in test [9] was “Active” in each case.
